Data on three compounds can be found in ChEMBL document CHEMBL1155660, “Hyalodendrosides A and B, antifungal triterpenoid glycosides from a lignicolous hyphomycete, Hyalodendron species” (2000).

Values after ≈ are worked out from the molar mass of the structure shown.

As usually defined, the MIC is the lowest concentration that inhibits growth of the organism.

Common to all, as to assay type: functional
In one assay the test system is Aspergillus fumigatus. Nature of the assay: Antifungal activity against Aspergillus fumigatus MF5668 after 48 hrs. A digest of the protocol: (§1)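 Broth microdilution MIC in microtiter format. Organisms grown in Synthetic Complete defined medium. Log-phase cells adjusted by A600 to an initial inoculum absorbance of 0.0014. […] Growth inhibition scored at 24 and 48 h, with visual endpoints.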

The test system of assay [1] is Candida albicans. As to the kind of experiment: Antifungal activity against Candida albicans MY1055 after 48 hrs in presence of 10% bovine serum albumin. The settings on record: MY1055, 48 h. A digest of the protocol: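 Microtiter broth dilution MIC in Synthetic Complete medium with 10% bovine serum albumin added. Log-phase inoculum set by A600 to an absorbance of 0.0014. Titration started at 256 µg/mL. Cells grown 48 h and endpoints read visually.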

For another assay, the system named is Cryptococcus neoformans. Nature of the assay: Antifungal activity against Cryptococcus neoformans MY2062 after 48 hrs. A digest of the protocol: as §1
For assay [2], the system named is Candida albicans. Nature of the assay: Antifungal activity against Candida albicans MY1055 after 48 hrs. The settings on record: MY1055, 48 h. A digest of the protocol: as §1
The test system of a further assay is Saccharomyces cerevisiae. Nature of the assay: Antifungal activity against Saccharomyces cerevisiae MY2214 after 48 hrs. An outline of the steps:
as §1

In the case of `CC(=O)O[C@@H]1C[C@]2(CO)[C@H]3CCC4=C5C(=O)C[C@@H](C(C)C)[C@@]5(C)CC[C@@]4(C)[C@]3(C)CC[C@H]2C(C)(C)[C@H]1O[C@@H]1O[C@H](CO)[C@@H](O)[C@H](O)[C@H]1O` [HYALODENDROSIDE B], the MIC was determined as 64 µg/mL (≈ 94.6 µM) in the assay with Aspergillus fumigatus; 128 µg/mL in the assay with Candida albicans [1]; 4 µg/mL (≈ 5.91 µM) in the assay with Cryptococcus neoformans; 16 µg/mL (≈ 23.6 µM) with Candida albicans [2]; 32 µg/mL (≈ 47.3 µM) against Saccharomyces cerevisiae.

For the compound `C[C@@H]1[C@H](O)[C@@H](C)/C=C/C=C/C=C/C=C/C=C/C=C/C=C/[C@H](O[C@@H]2O[C@H](C)[C@@H](O)[C@H](N)[C@@H]2O)C[C@@H]2O[C@](O)(C[C@@H](O)C[C@@H](O)[C@H](O)CC[C@@H](O)C[C@@H](O)CC(=O)O[C@H]1C)C[C@H](O)[C@H]2C(=O)O` [AMPHOTERICIN B], the MIC amounted to 1 µg/mL (≈ 1.08 µM) against Aspergillus fumigatus; 0.25 µg/mL in the assay on Candida albicans [1]; 0.25 µg/mL (≈ 0.271 µM) with Cryptococcus neoformans; 0.5 µg/mL (≈ 0.541 µM) with Candida albicans [2]; 0.25 µg/mL (≈ 0.271 µM) in the assay on Saccharomyces cerevisiae.

In the case of `CC(=O)O[C@@H]1C[C@]2(CO)[C@H]3CCC4=C5C(=O)CC6[C@H](C)CO[C@@H](O)C56CC[C@@]4(C)[C@]3(C)CC[C@H]2C(C)(C)[C@H]1O[C@@H]1O[C@H](CO)[C@@H](O)[C@H](O)[C@H]1O` (stereo not given in full) [HYALODENDROSIDE A], the MIC was more than 256 µg/mL against Aspergillus fumigatus; 128 µg/mL in the assay on Candida albicans [1]; more than 256 µg/mL in the assay with Cryptococcus neoformans; 128 µg/mL (≈ 181 µM) with Candida albicans [2]; 128 µg/mL (≈ 181 µM) against Saccharomyces cerevisiae.
